Assay results reported in ChEMBL document CHEMBL1158680, “Chemical constituents and biological activities of the fruit of Zanthoxylum integrifoliolum” (1999).

Assays:
[1] = tested on: Aorta; test: Vasorelaxation activity in rat aorta assessed as inhibition of norepinephrine-induced phasic contraction at 1 ug/ml preincubated for 15 mins relative to control; format: functional; design: scale not given: the % may be the effect or the level left
Method in brief: (§1)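 Rat aorta was preincubated with test sample or 0.1% DMSO vehicle at 37 °C for 15 min. Contraction was then evoked with high K+ (80 mM) or norepinephrine (3 μM). Response is expressed as percent of control contraction, mean ± SEM, n = 3.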

[2] = tested on: Aorta; test: Vasorelaxation activity in rat aorta assessed as inhibition of norepinephrine-induced tonic contraction at 1 ug/ml preincubated for 15 mins relative to control; format: functional; design: scale not given: the % may be the effect or the level left; method in brief: as §1

## COc1cc2nc(N3CCN(C(=O)c4ccco4)CC3)nc(N)c2cc1OC [PRAZOSIN]
[1]
  Activity: 0%
[2]
  Activity: 0%
